Values after ≈ are worked out from the molar mass of the structure shown. Where two headings read alike, the source gives them in different places.
Key:
Format in all cases: cell-based
[1] = test system: antibiotic susceptible E. faecalis ATCC 29212 (Ef12); experiment: MIC assay; details: for MIC: Enterococcus faecalis, ATCC29212, read-out: MIC Efl2; for MIC Efl2: E. faecalis ATCC 29212
[2] = test system: tested Gram-positive strains; experiment: MIC assay, summary over the tested Gram-positive strains; details: for antimicrobial activity (in words): tested Gram-positive strains
Procedure, shortened: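 CLSI standard broth microdilution. Test compound started at 50 µg/ml and serially diluted 2-fold. Run in triplicate.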

[3] = test system: S. aureus and E. faecalis biofilms; experiment: Biofilm inhibition and destruction at 4x and 8xMIC; details: 4x and 8xMIC (data not shown)
[4] = test system: S. aureus ATCC 25923 (Sa23), antibiotic susceptible; experiment: MIC assay
[5] = test system: S. aureus BAA-2312 (Sa12), antibiotic-resistant; experiment: MIC assay
[6] = test system: S. aureus ATCC 33591 (Sa91); experiment: MIC assay
[7] = test system: S. aureus ATCC 700699 (Sa99); experiment: MIC assay; details: for MIC Sa99: S. aureus ATCC 700699
[8] = test system: S. aureus ATCC 33592 (Sa92); experiment: MIC assay
[9] = test system: S. epidermidis ATCC 700296 (Se); experiment: MIC assay
[10] = test system: Bacillus subtilis ATCC 6623 (Bs); experiment: MIC assay
[11] = test system: vancomycin-resistant E. faecium ATCC 700221 (Ef21); experiment: MIC assay
[12] = test system: S. aureus ATCC 25923 (MSSA); experiment: Multistep
[13] = test system: S. aureus ATCC 700699 (MRSA); experiment: Multistep; details: within two weeks of the start
[14] = test system: S. aureus ATCC 700699 (MRSA) stationary phase persister cells; experiment: Persister cell killing assay; details: 64xMIC
[15] = test system: E. faecalis clinical isolates (VRE); experiment: MIC against clinical isolates of E. faecalis; details: Enterococcus faecalis, VRE
[16] = test system: E. faecium clinical isolates (VRE); experiment: MIC against clinical isolates of E. faecium; details: Enterococcus faecium, VRE
[17] = test system: S. aureus clinical isolates (MSSA, MRSA); experiment: MIC against clinical isolates of S. aureus; details: Staphylococcus aureus, MRSA|MSSA

Compound: O=C(O)c1ccc(-n2cc(CNc3ccc(Br)c(C(F)(F)F)c3)c(-c3ccc(C(F)(F)F)cc3)n2)cc1 [Compound 63, 4-[4-[[4-bromo-3-(trifluoromethyl)anilino]methyl]-3-[4-(trifluoromethyl)phenyl]pyrazol-1-yl]benzoic acid]
- MIC [1]: 1.56 µg/mL (≈ 2.67 µM)

Compound: O=C(O)c1ccc(-n2cc(CNc3cc(Cl)c(O)c(Cl)c3)c(-c3ccc(C(F)(F)F)cc3)n2)cc1 [Compound 78, 4-[4-[(3,5-dichloro-4-hydroxy-anilino)methyl]-3-[4-(trifluoromethyl)phenyl]pyrazol-1-yl]benzoic acid]
- antimicrobial activity (in words) [2]: inactivity

Compound: O=C(O)c1ccc(-n2cc(CNc3ccc(Br)c(Cl)c3F)c(-c3ccc(C(F)(F)F)cc3)n2)cc1 [Compound 75, 4-[4-[(4-bromo-3-chloro-2-fluoro-anilino)methyl]-3-[4-(trifluoromethyl)phenyl]pyrazol-1-yl]benzoic acid]
- MIC [1]: 1.56 µg/mL (≈ 2.74 µM)
- biofilm inhibition and destruction [3]: > 95%

Compound: O=C(O)c1ccc(-n2cc(CNc3cccc(OC(F)(F)F)c3)c(-c3ccc(C(F)(F)F)cc3)n2)cc1 [Compound 50, 4-[4-[[3-(trifluoromethoxy)anilino]methyl]-3-[4-(trifluoromethyl)phenyl]pyrazol-1-yl]benzoic acid]
- MIC ([2]; read-out: MIC values): 0.78 to 3.12 µg/mL (≈ 1.5 to 5.99 µM)

Compound: Cc1ccc(NCc2cn(-c3ccc(C(=O)O)cc3)nc2-c2ccc(C(F)(F)F)cc2)cc1Cl [Compound 58, 4-[4-[(3-chloro-4-methyl-anilino)methyl]-3-[4-(trifluoromethyl)phenyl]pyrazol-1-yl]benzoic acid]
- antimicrobial activity (in words) [2]: inhibited the growth of tested bacteria efficiently

Compound: 4-[4-[(3-chloroanilino)methyl]-3-(p-tolyl)pyrazol-1-yl]benzoic acid [Compound 44]
- MIC Sa23 [4]: 1.56 µg/mL
- MIC Sal2 [5]: 1.56 µg/mL
- MIC Sa91 [6]: 0.78 µg/mL
- MIC Sa99 [7]: 0.78 µg/mL
- MIC Sa92 [8]: 1.56 µg/mL
- MIC Se [9]: 3.12 µg/mL
- MIC Bs [10]: 0.78 µg/mL
- MIC Ef21 [11]: 0.78 µg/mL
- MIC Efl2 [1]: 12.5 µg/mL

Compound: O=C(O)c1ccc(-n2cc(CNc3ccc(Br)cc3)c(-c3ccc(C(F)(F)F)cc3)n2)cc1 [Compound 47, 4-[4-[(4-bromoanilino)methyl]-3-[4-(trifluoromethyl)phenyl]pyrazol-1-yl]benzoic acid]
- MIC ([2]; read-out: MIC value as low as): ≥ 0.78 µg/mL

Compound: 4-[4-[(3-fluoroanilino)methyl]-3-(p-tolyl)pyrazol-1-yl]benzoic acid [Compound 42]
- MIC Sa23 [4]: 3.12 µg/mL
- MIC Sal2 [5]: 3.12 µg/mL
- MIC Sa91 [6]: 3.12 µg/mL
- MIC Sa99 [7]: 3.12 µg/mL
- MIC Sa92 [8]: 3.12 µg/mL
- MIC Se [9]: 6.25 µg/mL
- MIC Bs [10]: 1.56 µg/mL
- MIC Ef21 [11]: 6.25 µg/mL
- MIC Efl2 [1]: 25 µg/mL

Compound: O=C(O)c1ccc(-n2cc(CNc3ccc(N4CCOCC4)c(C(F)(F)F)c3)c(-c3ccc(C(F)(F)F)cc3)n2)cc1 [Compound 68, 4-[4-[[4-morpholino-3-(trifluoromethyl)anilino]methyl]-3-[4-(trifluoromethyl)phenyl]pyrazol-1-yl]benzoic acid]
- antimicrobial activity (in words) [2]: highly potent

Compound: 4-[4-[(4-fluoroanilino)methyl]-3-(p-tolyl)pyrazol-1-yl]benzoic acid [Compound 43]
- MIC Sa23 [4]: 6.25 µg/mL
- MIC Sal2 [5]: 3.12 µg/mL
- MIC Sa91 [6]: 6.25 µg/mL
- MIC Sa99 [7]: 6.25 µg/mL
- MIC Sa92 [8]: 12.5 µg/mL
- MIC Se [9]: 12.5 µg/mL
- MIC Bs [10]: 1.56 µg/mL
- MIC Ef21 [11]: 6.25 µg/mL
- MIC Efl2 [1]: 25 µg/mL

Compound: NS(=O)(=O)c1ccc(NCc2cn(-c3ccc(C(=O)O)cc3)nc2-c2ccc(C(F)(F)F)cc2)cc1 [Compound 49, 4-[4-[(4-sulfamoylanilino)methyl]-3-[4-(trifluoromethyl)phenyl]pyrazol-1-yl]benzoic acid]
- antimicrobial activity (in words) [2]: almost eliminated the activity

Compound: O=C(O)c1ccc(-n2cc(CNc3ccccc3)c(-c3ccc(C(F)(F)F)cc3)n2)cc1 [Compound 41, 4-[4-(anilinomethyl)-3-[4-(trifluoromethyl)phenyl]pyrazol-1-yl]benzoic acid]
- MIC ([2]; read-out: MIC value as low as): ≥ 3.12 µg/mL

Compound: O=C(O)c1ccc(-n2cc(CNc3cccc(C(F)(F)F)c3)c(-c3ccc(C(F)(F)F)cc3)n2)cc1 [Compound 48, 4-[4-[[3-(trifluoromethyl)anilino]methyl]-3-[4-(trifluoromethyl)phenyl]pyrazol-1-yl]benzoic acid]
- MIC ([7]; Staphylococcus aureus, ATCC700699, read-out: MIC Sa99): 0.39 µg/mL (≈ 0.772 µM)
- antimicrobial activity (in words) [2]: potent activity

Compound: O=C(O)c1ccc(-n2cc(CNc3ccc(C(=O)O)c(C(F)(F)F)c3)c(-c3ccc(C(F)(F)F)cc3)n2)cc1 [Compound 67, 4-[[1-(4-carboxyphenyl)-3-[4-(trifluoromethyl)phenyl]pyrazol-4-yl]methylamino]-2-(trifluoromethyl)benzoic acid]
- antimicrobial activity (in words) [2]: eliminated the activity

Compound: O=C(O)c1cn(C2CC2)c2cc(N3CCNCC3)c(F)cc2c1=O [ciprofloxacin]
- passage at which resistance started to develop [12]: 7 passage
- fold more resistant ([12]; within two weeks of the start): 16 fold
- fold more resistant [13]: 16 fold

Compound: CNC(C)C1CCC(N)C(OC2C(N)CC(N)C(OC3OCC(C)(O)C(NC)C3O)C2O)O1 (stereo not drawn) [gentamicin, reference compound]
- effect on viability of MRSA persisters (in words) [14]: did not affect the viability

Compound: O=C(O)c1ccc(-n2cc(CNc3cc(F)c(C(F)(F)F)cc3F)c(-c3ccc(C(F)(F)F)cc3)n2)cc1 [Compound 76, 4-[4-[[2,5-difluoro-4-(trifluoromethyl)anilino]methyl]-3-[4-(trifluoromethyl)phenyl]pyrazol-1-yl]benzoic acid]
- MIC [1]: 3.12 µg/mL (≈ 5.76 µM)

Compound: 4-[4-[(4-chloroanilino)methyl]-3-(p-tolyl)pyrazol-1-yl]benzoic acid [Compound 45]
- MIC Sa23 [4]: 1.56 µg/mL
- MIC Sal2 [5]: 1.56 µg/mL
- MIC Sa91 [6]: 1.56 µg/mL
- MIC Sa99 [7]: 1.56 µg/mL
- MIC Sa92 [8]: 1.56 µg/mL
- MIC Se [9]: 3.12 µg/mL
- MIC Bs [10]: 0.78 µg/mL
- MIC Ef21 [11]: 1.56 µg/mL
- MIC Efl2 [1]: 6.25 µg/mL

Compound: O=C(O)c1ccc(-n2cc(CNc3cccc(Br)c3)c(-c3ccc(C(F)(F)F)cc3)n2)cc1 [Compound 46, 4-{4-[(3-bromoanilino)methyl]-3-[4-(trifluoromethyl)phenyl]-1H-pyrazol-1-yl}benzoic acid]
- MIC ([2]; read-out: MIC value as low as): ≥ 0.78 µg/mL

Compound: Cc1onc(-c2ccccc2)c1C(=O)N[C@@H]1C(=O)N2[C@@H]1SC(C)(C)[C@@H]2C(=O)O [Oxa, Oxacillin]
- MIC ([15]; E. faecalis 1088051, VRE): 64 µg/mL (≈ 159 µM)
- MIC ([15]; E. faecalis 1091563, VRE): 64 µg/mL (≈ 159 µM)
- MIC ([15]; E. faecalis 1091720, VRE): 64 µg/mL (≈ 159 µM)
- MIC ([15]; E. faecalis 1094112, VRE): > 64 µg/mL
- MIC ([15]; E. faecalis 1100440, VRE): > 64 µg/mL
- MIC ([16]; E. faecium 1088168, VRE): > 64 µg/mL
- MIC ([16]; E. faecium 1088228, VRE): > 64 µg/mL
- MIC ([16]; E. faecium 1088925, VRE): > 64 µg/mL
- MIC ([16]; E. faecium 1089544, VRE): > 64 µg/mL
- MIC ([16]; E. faecium 1091282, VRE): > 64 µg/mL
- MIC ([17]; S. aureus 1088064, MRSA): 64 µg/mL (≈ 159 µM)
- MIC ([17]; S. aureus 1088610, MRSA): 64 µg/mL (≈ 159 µM)
- MIC ([17]; S. aureus 1088888, MRSA): > 64 µg/mL
- MIC ([17]; S. aureus 1089106, MRSA): 64 µg/mL (≈ 159 µM)
